Assay results as given in ChEMBL document CHEMBL1649328, “Assessment of pandemic and seasonal influenza A (H1N1) virus susceptibility to neuraminidase inhibitors in three enzyme activity inhibition assays” (Antimicrob Agents Chemother, 2010).
pIC50: −log10 of the molar value.

Columns and labels:
Influenza A virus [1] = test: Antiviral activity against influenza A (A/North Carolina/01/2009 (H1N1)) virus harboring neuraminidase H275Y mutant after 30 mins by NA-star substrate based chemiluminescent assay; type: functional, organism-based
How it was run: (§1)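 Titrated virus in NA-Star buffer (26 mM MES, 4 mM CaCl2, pH 6.0) was preincubated with ten half-log inhibitor dilutions (0.03–1,000 nM final) for 30 min at 37°C, then with substrate for 30 min at room temperature. Accelerator solution was added and luminescence read for 0.1 s. IC50 came from a Vmax·[1−x/(K+x)] fit, mean of ≥3 experiments.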

Influenza A virus [2] = test: Antiviral activity against influenza A (A/Singapore/57/2009 (H1N1)) virus harboring neuraminidase H275Y mutant after 30 mins by NA-star substrate based chemiluminescent assay; type: functional, organism-based; how it was run: as §1
Influenza A virus [3] = test: Antiviral activity against influenza A (A/North Carolina/01/2009 (H1N1)) virus harboring neuraminidase H275Y mutant after 30 mins by MUNANA substrate based fluorometric assay; type: functional, organism-based
How it was run: (§2)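 Fluorometric NA inhibition with MUNANA (100 μM final). Titrated virus in NA-Star buffer (26 mM MES, 4 mM CaCl2, pH 6.0) was preincubated with ten half-log inhibitor dilutions (0.03–1,000 nM final) for 30 min at 37°C, then with substrate for 30 min at 37°C. The reaction was stopped with 0.1 M glycine in 25% ethanol, pH 10.7, and 4-methylumbelliferone was read at ex 365/em 450 nm. IC50 came from a Vmax·[1−x/(K+x)] fit, mean of ≥3 experiments.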

Influenza A virus [4] = test: Antiviral activity against influenza A (A/Osaka/180/2009 (H1N1)) virus harboring neuraminidase H275Y mutant after 30 mins by MUNANA substrate based fluorometric assay; type: functional, organism-based; how it was run: as §2
Influenza A virus [5] = test: Antiviral activity against influenza A (A/Washington/29/2009 (H1N1)) virus harboring neuraminidase H275Y mutant after 30 mins by MUNANA substrate based fluorometric assay; type: functional, organism-based; how it was run: as §2
Influenza A virus [6] = test: Antiviral activity against influenza A (A/Hong Kong/2369/2009 (H1N1)) virus harboring neuraminidase H275Y mutant after 30 mins by MUNANA substrate based fluorometric assay; type: functional, organism-based; how it was run: as §2
Influenza A virus [7] = test: Antiviral activity against influenza A (A/Singapore/57/2009 (H1N1)) virus harboring neuraminidase H275Y mutant after 30 mins by MUNANA substrate based fluorometric assay; type: functional, organism-based; how it was run: as §2
Influenza A virus [8] = test: Ratio of IC50 for influenza A (A/North Carolina/02/2009 (H1N1)) virus harboring neuraminidase H275Y mutant to IC50 for influenza A (A/Washington/10/2008 (H1N1)) virus expressing wild type enzyme expressing wild type enzyme by NA-star substrate based chemiluminescent assay; type: functional
Influenza A virus [9] = test: Ratio of IC50 for influenza A (A/Singapore/91/2009 (H1N1)) virus harboring neuraminidase H275Y mutant to IC50 for influenza A (A/Washington/29/2009 (H1N1)) virus expressing wild type enzyme by NA-star substrate based chemiluminescent assay; type: functional
How it was run: (§3)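 Chemiluminescent NA inhibition in MES 26 mM/CaCl2 4 mM buffer, pH 6.0. […] Luminescence read for 0.1 s. IC50 from the fit y = Vmax·{1 − [x/(K + x)]}, mean of ≥3 experiments. Ratio is the H275Y variant IC50 over the pandemic wild-type reference IC50.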

Influenza A virus [10] = test: Ratio of IC50 for influenza A (A/North Carolina/01/2009 (H1N1)) virus harboring neuraminidase H275Y mutant to IC50 for influenza A (A/Washington/29/2009 (H1N1)) virus expressing wild type enzyme by NA-star substrate based chemiluminescent assay; type: functional
Influenza A virus [11] = test: Ratio of IC50 for influenza A (A/Washington/29/2009 (H1N1)) virus harboring neuraminidase H275Y mutant to IC50 for influenza A (A/Washington/29/2009 (H1N1)) virus expressing wild type enzyme by NA-star substrate based chemiluminescent assay; type: functional; how it was run: as §3
Influenza A virus [12] = test: Ratio of IC50 for influenza A (A/Singapore/57/2009 (H1N1)) virus harboring neuraminidase H275Y mutant to IC50 for influenza A (A/Washington/29/2009 (H1N1)) virus expressing wild type enzyme by NA-star substrate based chemiluminescent assay; type: functional; how it was run: as §3
Influenza A virus [13] = test: Ratio of IC50 for influenza A (A/Singapore/91/2009 (H1N1))virus harboring neuraminidase H275Y mutant to IC50 for influenza A (A/Washington/29/2009 (H1N1)) virus expressing wild type enzyme by MUNANA substrate based fluorometric assay; type: functional
How it was run: (§4)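 Fluorometric NA inhibition in MES/CaCl2 buffer, pH 6.0. Virus preincubated 30 min at 37°C with ten half-log inhibitor dilutions (0.03–1,000 nM final), then MUNANA (100 μM final) added for 30 min at 37°C. Stopped with 0.1 M glycine in 25% ethanol, pH 10.7. Read at ex 365/em 450 nm. IC50 curve-fitted, mean of ≥3 experiments. Ratio is variant IC50 over wild-type reference IC50.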

Influenza A virus [14] = test: Ratio of IC50 for influenza A (A/Montana/02/2009 (H1N1)) virus harboring neuraminidase H275Y mutant to IC50 for influenza A (A/Washington/29/2009 (H1N1)) virus expressing wild type enzyme by MUNANA substrate based fluorometric assay; type: functional
Influenza A virus [15] = test: Ratio of IC50 for influenza A (A/Washington/29/2009 (H1N1)) virus harboring neuraminidase H275Y mutant to IC50 for influenza A (A/Washington/29/2009 (H1N1)) virus expressing wild type enzyme by MUNANA substrate based fluorometric assay; type: functional; how it was run: as §4
Influenza A virus [16] = test: Ratio of IC50 for influenza A (A/Singapore/57/2009 (H1N1)) virus harboring neuraminidase H275Y mutant to IC50 for influenza A (A/Washington/29/2009 (H1N1)) virus expressing wild type enzyme by MUNANA substrate based fluorometric assay; type: functional; how it was run: as §4
Influenza A virus [17] = test: Ratio of IC50 for influenza A (A/North Carolina/01/2009 (H1N1)) virus harboring neuraminidase H275Y mutant to IC50 for influenza A (A/Washington/29/2009 (H1N1)) virus expressing wild type enzyme by fetuin substrate based colorimetric assay; type: functional
Influenza A virus [18] = test: Ratio of IC50 for influenza A (A/Montana/02/2009 (H1N1)) virus harboring neuraminidase H275Y mutant to IC50 for influenza A (A/Washington/29/2009 (H1N1)) virus expressing wild type enzyme by fetuin substrate based colorimetric assay; type: functional
Influenza A virus [19] = test: Ratio of IC50 for influenza A (A/Osaka/180/2009 (H1N1)) virus harboring neuraminidase H275Y mutant to IC50 for influenza A (A/Washington/29/2009 (H1N1)) virus expressing wild type enzyme by fetuin substrate based colorimetric assay; type: functional
How it was run: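 Colorimetric NA inhibition using a virus dilution that gave 0.4–0.8 OD549. Virus preincubated 1 h at 37°C with half-log inhibitor dilutions (0.03–1,000 nM final) in MES/CaCl2 pH 6.0 buffer. Fetuin (5.5 mg/ml final) then added for 18 h at 37°C. Released sialic acid detected by periodate oxidation and thiobarbituric acid, butanol extraction, read at 549 nm. IC50 curve-fitted, ≥2 experiments. Ratio is variant IC50 over wild-type reference IC50.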

Influenza A virus [20] = test: Ratio of IC50 for influenza A (A/Hong Kong/2369/2009 (H1N1)) virus harboring neuraminidase H275Y mutant to IC50 for influenza A (A/Washington/29/2009 (H1N1)) virus expressing wild type enzyme by fetuin substrate based colorimetric assay; type: functional

SMILES | pIC50 (Influenza A virus [1]) | pIC50 (Influenza A virus [2]) | pIC50 (Influenza A virus [3]) | pIC50 (Influenza A virus [4]) | pIC50 (Influenza A virus [5]) | pIC50 (Influenza A virus [6]) | pIC50 (Influenza A virus [7]) | Ratio IC50 (Influenza A virus [8]) | Ratio IC50 (Influenza A virus [9]) | Ratio IC50 (Influenza A virus [10]) | Ratio IC50 (Influenza A virus [11]) | Ratio IC50 (Influenza A virus [12]) | Ratio IC50 (Influenza A virus [13]) | Ratio IC50 (Influenza A virus [14]) | Ratio IC50 (Influenza A virus [15]) | Ratio IC50 (Influenza A virus [16]) | Ratio IC50 (Influenza A virus [17]) | Ratio IC50 (Influenza A virus [18]) | Ratio IC50 (Influenza A virus [19]) | Ratio IC50 (Influenza A virus [20])
C/C=C\[C@@H]1C[C@H](C(=O)O)N[C@H]1[C@@H](NC(C)=O)[C@](C)(CCC)OC | 9.08 | 8.97 | 8.71 | 8.61 | 8.75 | 8.78 | 8.86 | 1 | 1 | 5 | 5 | 3 | 1 | 5 | 3 | 3 | 2 | 2 | 3 | 3
CCC(CC)[C@H](NC(C)=O)[C@@H]1[C@H](O)[C@@H](C(=O)O)C[C@H]1NC(=N)N [PERAMIVIR ANHYDROUS] | 7.86 | 7.93 | 6.83 | 7.01 | 6.82 | 6.89 | 6.91 | 1 | 1 | 125 | 89 | 84 | 1 | 1095 | 751 | 609 | 140 | 111 | 398 | 330
